Source: ChEMBL document CHEMBL2040803, “Synthesis and anticonvulsant activity of ethyl 1-(2-arylhydrazinecarboxamido)-2,2-dimethylcyclopropanecarboxylate derivatives” (Eur J Med Chem, 2012)
The source made the active and inactive calls.

Legend:
Mus musculus [1] = experiment: Anticonvulsant activity in ip dosed Kunming mouse assessed as protection against subcutaneous pentylenetetrazol-induced clonic seizures; type: functional
Mus musculus [2] = experiment: Anticonvulsant activity in Kunming mouse assessed as protection against maximal electroshock-induced seizures at 300 mg/kg, ip measured after 0.5 hr; type: functional, organism-based; design: dose 300 mg/kg
Procedure, shortened: (§1)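 Male Kunming mice (20 ± 2.0 g) were dosed ip at 30, 100 and 300 mg/kg as a suspension in 0.5% methylcellulose, one to four mice per dose. A 60-Hz, 50-mA current was applied through corneal electrodes for 0.25 s at 0.5 h and 4.0 h after dosing. Absence of hindlimb tonic extension counted as protection. The value is the minimal dose protecting half or more of the mice.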

Mus musculus [3] = experiment: Anticonvulsant activity in Kunming mouse assessed as protection against maximal electroshock-induced seizures at 300 mg/kg, ip measured after 4 hrs; type: functional, organism-based; design: dose 300 mg/kg; procedure, shortened: as §1
Mus musculus [4] = experiment: Anticonvulsant activity in Kunming mouse assessed as protection against subcutaneous pentylenetetrazol-induced clonic seizures at 100 mg/kg, ip measured after 0.5 hrs; type: functional, organism-based; design: dose 100 mg/kg
Procedure, shortened: (§2)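 Male Kunming mice (20 ± 2.0 g) received ip doses of 30, 100 or 300 mg/kg as a suspension in 0.5% methylcellulose, one to four mice per dose. Pentylenetetrazole in 0.9% saline was injected subcutaneously. Protection meant failure to show even a threshold seizure (a single clonic spasm lasting at least 5 s), read at 0.5 h and 4.0 h. Activity was scored as the minimal dose protecting half or more of the mice.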

Mus musculus [5] = experiment: Anticonvulsant activity in Kunming mouse assessed as protection against subcutaneous pentylenetetrazol-induced clonic seizures at 300 mg/kg, ip measured after 4 hrs; type: functional, organism-based; design: dose 300 mg/kg; procedure, shortened: as §2
Mus musculus [6] = experiment: Neurotoxicity in Kunming mouse at 300 mg/kg, ip after 0.5 hr by rotorod test; type: toxicity, organism-based; design: dose 300 mg/kg, route intraperitoneal; conditions: in vivo
Procedure, shortened: (§3)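 Trained male Kunming mice were given ip doses of 30, 100 or 300 mg/kg, one to four per dose. They were placed on a 1 in. knurled rod rotating at 6 rpm, and examined at 0.5 h and 4.0 h. Neurotoxicity was inability to keep balance for at least 1 min in each of four trials. The value is the minimal dose giving toxicity in half or more of the mice.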

Mus musculus [7] = experiment: Neurotoxicity in Kunming mouse at 300 mg/kg, ip after 4 hrs by rotorod test; type: toxicity, organism-based; design: dose 300 mg/kg, route intraperitoneal; conditions: in vivo; procedure, shortened: as §3
Mus musculus [8] = experiment: Anticonvulsant activity in Kunming mouse assessed as protection against subcutaneous pentylenetetrazol-induced clonic seizures at 300 mg/kg, ip measured after 0.5 hrs; type: functional, organism-based; design: dose 300 mg/kg; procedure, shortened: as §2
Mus musculus [9] = experiment: Anticonvulsant activity in Kunming mouse assessed as protection against maximal electroshock-induced seizures at 100 mg/kg, ip measured after 0.5 hr; type: functional, organism-based; design: dose 100 mg/kg; procedure, shortened: as §1
Mus musculus [10] = experiment: Neurotoxicity in Kunming mouse at 100 mg/kg, ip after 0.5 hr by rotorod test; type: toxicity, organism-based; design: dose 100 mg/kg, route intraperitoneal; conditions: in vivo; procedure, shortened: as §3
Mus musculus [11] = experiment: Anticonvulsant activity in Kunming mouse assessed as protection against maximal electroshock-induced seizures at 100 mg/kg, ip measured after 4 hrs; type: functional, organism-based; design: dose 100 mg/kg; procedure, shortened: as §1
Mus musculus [12] = experiment: Anticonvulsant activity in Kunming mouse assessed as protection against maximal electroshock-induced seizures at 30 mg/kg, ip measured after 0.5 hr; type: functional, organism-based; design: dose 30 mg/kg; procedure, shortened: as §1
Mus musculus [13] = experiment: Anticonvulsant activity in Kunming mouse assessed as protection against maximal electroshock-induced seizures at 30 mg/kg, ip measured after 4 hrs; type: functional, organism-based; design: dose 30 mg/kg; procedure, shortened: as §1
Mus musculus [14] = experiment: Anticonvulsant activity in Kunming mouse assessed as protection against subcutaneous pentylenetetrazol-induced clonic seizures at 100 mg/kg, ip measured after 4 hrs; type: functional, organism-based; design: dose 100 mg/kg; procedure, shortened: as §2
Mus musculus [15] = experiment: Anticonvulsant activity in ip dosed Kunming mouse assessed as protection against maximal electroshock-induced seizures; type: functional
[16] = Neurotoxicity in ip dosed Kunming mouse measured 30 mins post compound administration by rotorod test; type: toxicity, organism-based; conditions: in vivo
Mus musculus [17] = organism: Mus musculus; experiment: Protective index, ratio of TD50 for neurotoxicity in Kunming mouse to ED50 for protection against MES-induced seizures in Kunming mouse; type: functional
Mus musculus [18] = experiment: Protective index, ratio of TD50 for neurotoxicity in Kunming mouse to ED50 for protection against subcutaneous pentylenetetrazol-induced clonic seizures in Kunming mouse; type: functional
Mus musculus [19] = experiment: Neurotoxicity in Kunming mouse at 100 mg/kg, ip after 4 hrs by rotorod test; type: toxicity, organism-based; design: dose 100 mg/kg, route intraperitoneal; conditions: in vivo; procedure, shortened: as §3

| Compound | Activity (Mus musculus [2]) | Activity (Mus musculus [3]) | Activity (Mus musculus [5]) | Activity (Mus musculus [6]) | Activity (Mus musculus [7]) | Activity (Mus musculus [8]) | further results |
| --- | --- | --- | --- | --- | --- | --- | --- |
| CCCC(CCC)C(=O)O [VALPROIC ACID] | – | – | – | – | – | – | ED50 (Mus musculus [1]): 149 mg/kg |
| CCOC(=O)C1(NC(=O)NNC(=O)c2ccc(OC)cc2)CC1(C)C (stereo unspecified) | Active | Active | inactive | Non-toxic | Non-toxic | – | Activity (Mus musculus [4]): Active |
| CCOC(=O)C1(NC(=O)NNC(=O)c2ccc(CC)cc2)CC1(C)C (stereo unspecified) | Active | Active | inactive | Non-toxic | Non-toxic | Active | – |
| CCOC(=O)C1(NC(=O)NNC(=O)c2ccc(C)cc2)CC1(C)C (stereo unspecified) | – | inactive | Active | Non-toxic | Toxic | inactive | Activity (Mus musculus [9]): Active |
| CCOC(=O)C1(NC(=O)NNC(=O)c2ccncc2)CC1(C)C (stereo unspecified) | inactive | Active | inactive | – | Toxic | inactive | Activity (Mus musculus [10]): Toxic |
| CCOC(=O)C1(NC(=O)NNC(=O)c2ccccc2Cl)CC1(C)C (stereo unspecified) | – | Active | inactive | Non-toxic | Toxic | Active | Activity (Mus musculus [9]): Active |
| CCOC(=O)C1(NC(=O)NNC(=O)c2ccccc2C)CC1(C)C (stereo unspecified) | – | – | inactive | Non-toxic | Non-toxic | – | Activity (Mus musculus [9]): Active; Activity (Mus musculus [11]): Active; Activity (Mus musculus [4]): Active |
| CCOC(=O)C1(NC(=O)NNC(=O)c2ccc(C(F)(F)F)cc2)CC1(C)C (stereo unspecified) | – | – | – | Non-toxic | Non-toxic | Active | Activity (Mus musculus [12]): Active; Activity (Mus musculus [13]): Active; Activity (Mus musculus [14]): Active; ED50 (Mus musculus [15]): 9.8 mg/kg; ED50 (Mus musculus [1]): 58.4 mg/kg; TD50 at 0.5 h [16]: 332 mg/kg; Ratio TD50/ED50 (Mus musculus [17]): 33.9; Ratio TD50/ED50 (Mus musculus [18]): 5.9 |
| CCOC(=O)C1(NC(=O)NNC(=O)c2cccs2)CC1(C)C (stereo unspecified) | inactive | – | Active | – | Toxic | Active | Activity (Mus musculus [11]): Active; Activity (Mus musculus [10]): Toxic |
| CCOC(=O)C1(NC(=O)NNC(=O)c2ccc(F)cc2)CC1(C)C (stereo unspecified) | – | Active | inactive | Non-toxic | Non-toxic | Active | Activity (Mus musculus [9]): Active |
| CCOC(=O)C1(NC(=O)NNC(=O)c2ccccc2F)CC1(C)C (stereo unspecified) | Active | inactive | inactive | Non-toxic | Toxic | inactive | – |
| CCOC(=O)C1(NC(=O)NNC(=O)c2ccco2)CC1(C)C (stereo unspecified) | inactive | Active | inactive | – | Toxic | inactive | Activity (Mus musculus [10]): Toxic |
| O=C1NC(=O)C(c2ccccc2)(c2ccccc2)N1 [PHENYTOIN] | – | – | inactive | – | – | inactive | Activity (Mus musculus [12]): Active; Activity (Mus musculus [13]): Active; Activity (Mus musculus [10]): Toxic; ED50 (Mus musculus [1]): > 300 mg/kg; Activity (Mus musculus [19]): Toxic |
| CCC1(c2ccccc2)C(=O)NC(=O)NC1=O [PHENOBARBITAL] | – | – | – | – | – | – | ED50 (Mus musculus [15]): 21.8 mg/kg; ED50 (Mus musculus [1]): 13.2 mg/kg |
